Reference: ChEMBL document CHEMBL4715825, “Synthesis and biological evaluations of marine oxohexadecenoic acids: PPARα/γ dual agonism and anti-diabetic target gene effects” (Eur J Med Chem, 2018)
The source made the active and inactive calls. No cut-off for these calls is given here.

Experiments:
[1] = biological target: T1, Peroxisome proliferator-activated receptor alpha (Homo sapiens) (UniProt Q07869); experiment: Agonist activity at human PPARalpha in 8 day differentiated human SGBS cells assessed as increase in ANGPTL4 gene expression at 25 uM incubated for 24 hrs by SYBR-green based qPCR analysis; type: cell-based; conditions: filed as agonist
T1 sequence (whole entry): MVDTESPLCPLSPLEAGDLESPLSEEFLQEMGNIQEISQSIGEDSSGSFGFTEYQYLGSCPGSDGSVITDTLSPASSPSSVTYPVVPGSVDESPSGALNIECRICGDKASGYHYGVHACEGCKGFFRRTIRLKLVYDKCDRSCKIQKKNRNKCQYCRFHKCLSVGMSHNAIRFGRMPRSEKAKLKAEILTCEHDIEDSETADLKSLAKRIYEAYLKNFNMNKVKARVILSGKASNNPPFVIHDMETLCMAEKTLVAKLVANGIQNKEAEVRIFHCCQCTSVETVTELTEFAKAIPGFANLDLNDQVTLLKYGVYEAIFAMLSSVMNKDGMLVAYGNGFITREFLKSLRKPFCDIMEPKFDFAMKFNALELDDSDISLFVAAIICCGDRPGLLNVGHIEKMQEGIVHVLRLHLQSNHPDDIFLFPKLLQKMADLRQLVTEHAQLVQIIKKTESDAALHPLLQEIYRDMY
Summary of the method: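 SGBS preadipocytes were seeded at passage P6-P8 and grown to confluence. They were differentiated for 4 days in Quickdiff (3FC plus dexamethasone, IBMX and rosiglitazone), then kept in 3FC with medium renewed every fourth day. On day 8, cells were stimulated for 24 h in 3FC with compound:BSA or rosiglitazone. SYBR-green qPCR used gene-specific primers. Data are mean ± SEM of three biological replicates in duplicate.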

[2] = biological target: T2, Peroxisome proliferator-activated receptor gamma (Homo sapiens, UniProt P37231); experiment: Agonist activity at recombinant human PPARgamma LBD (205 to 505 residues) expressed in African green monkey COS-1 cells incubated for 18 hrs by luciferase reporter gene assay; type: cell-based
T2 sequence (P37231 whole entry): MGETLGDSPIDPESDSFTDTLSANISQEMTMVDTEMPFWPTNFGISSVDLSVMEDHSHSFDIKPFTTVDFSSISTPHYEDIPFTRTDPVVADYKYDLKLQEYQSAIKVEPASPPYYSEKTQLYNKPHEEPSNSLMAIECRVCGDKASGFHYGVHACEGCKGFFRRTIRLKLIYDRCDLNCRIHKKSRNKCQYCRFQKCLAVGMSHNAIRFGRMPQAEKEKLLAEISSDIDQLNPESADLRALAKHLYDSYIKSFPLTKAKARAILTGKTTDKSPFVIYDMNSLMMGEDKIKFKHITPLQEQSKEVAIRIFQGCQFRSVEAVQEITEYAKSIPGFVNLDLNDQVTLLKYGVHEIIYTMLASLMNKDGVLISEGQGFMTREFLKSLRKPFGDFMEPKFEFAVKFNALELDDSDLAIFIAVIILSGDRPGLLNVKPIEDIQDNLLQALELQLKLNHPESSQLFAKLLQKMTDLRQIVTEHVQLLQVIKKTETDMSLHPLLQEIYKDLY
Summary of the method: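 Transient Gal4 one-hybrid assay in COS-1 cells (7×10^4 per well), transfected 24 h after seeding. Plasmids were Gal4-DBD fused to the human nuclear receptor LBD, a 5×UAS-SV40 luciferase reporter and pRL-CMV Renilla control. Ligand in DMSO (final 0.1%) was added 5 h post-transfection. Dual-luciferase activity was read after 18 h, expressed as RLU, from three biological replicates in quadruplicate.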

[3] = biological target: T3, Peroxisome proliferator-activated receptor gamma (Homo sapiens) (UniProt P37231); experiment: Agonist activity at human PPARgamma in 8 day differentiated human SGBS cells assessed as increase in IRS1 gene expression at 25 uM incubated for 24 hrs by SYBR-green based qPCR analysis; type: cell-based; conditions: filed as agonist
T3 sequence (whole entry): T2 sequence (P37231 whole entry)

SGBS [4] = experiment: Induction of adipogenesis in 8 day differentiated human SGBS cells assessed as upregulation of fatty acid biosynthesis genes at 25 uM incubated for 8 days by Illumina sequencing method; type: functional, cell-based
Summary of the method: (§1)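 SGBS cells were differentiated for 8 days: Quickdiff for days 0-4 with 2 µM rosiglitazone or 25 µM oxo-fatty acid:BSA, then 3FC. Total RNA was extracted (RIN 9.80-10.00) and strand-specific TruSeq libraries were sequenced on NextSeq 500 (2×75 bp paired-end). Reads were aligned to hg19 and quantified as RPKM. Data were expressed as log2 fold over day-0 cells (n = 2-4) and grouped into KEGG gene sets.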

SGBS [5] = experiment: Induction of adipogenesis in 8 day differentiated human SGBS cells assessed as upregulation of PPAR signalling genes at 25 uM incubated for 8 days by Illumina sequencing method; type: functional, cell-based; summary of the method: as §1
[6] = biological target: T1, Peroxisome proliferator-activated receptor alpha (Homo sapiens); experiment: Agonist activity at human PPARalpha in human HuH-7 cells assessed as increase in ANGPTL4 gene expression at 50 uM incubated for 24 hrs by SYBR-green based qPCR analysis; type: cell-based; conditions: filed as agonist
Summary of the method: (§2)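 Cells were seeded at 2×10^5 per well and treated 24 h later with compound in DMSO (final 0.1%). The next day, cells were washed and scraped into RLT buffer. RNA was isolated, and target gene mRNA was quantified by SYBR-green qPCR with specific primers.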

[7] = biological target: T1, Peroxisome proliferator-activated receptor alpha (Homo sapiens); experiment: Agonist activity at human PPARalpha in human HuH-7 cells assessed as increase in PLIN1 gene expression at 50 uM incubated for 24 hrs by SYBR-green based qPCR analysis; type: cell-based; conditions: filed as agonist; summary of the method: as §2
[8] = biological target: T3, Peroxisome proliferator-activated receptor gamma (Homo sapiens); experiment: Agonist activity at human PPARgamma in 8 day differentiated human SGBS cells assessed as increase in leptin gene expression at 25 uM incubated for 24 hrs by SYBR-green based qPCR analysis; type: cell-based; conditions: filed as agonist
[9] = Cytotoxicity against African green monkey COS-1 cells assessed as cell viability at EC50 concentration for PPAR activation assay by XTT assay; type: cell-based; conditions: chlorocebus aethiops, read-out: Activity
Summary of the method: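 Run on COS-1 cells treated in parallel with the Gal4-LBD PPAR reporter assays. Metabolic NAD(P)H flux was measured by kit XTT assay per the maker's protocol. Absorbance was read at 450/690 nm.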

[10] = biological target: T1, Peroxisome proliferator-activated receptor alpha (Homo sapiens); experiment: Agonist activity at human PPARalpha in human HuH-7 cells assessed as increase in ACSL3 gene expression at 50 uM incubated for 24 hrs by SYBR-green based qPCR analysis; type: cell-based; conditions: filed as agonist; summary of the method: as §2
COS-1 = experiment: Agonist activity at recombinant full length human PPARalpha/gamma/RXRalpha expressed in African green monkey COS-1 cells assessed as induction of PLIN1 driven luciferase reporter activity at 25 uM incubated for 18 hrs by dual luciferase reporter gene assay; type: cell-based; conditions: filed as agonist
Summary of the method: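 COS-1 cells were kept in DMEM/10% FBS at 37 °C, 5% CO2, and seeded at 7×10^4 per well. After 24 h they were lipofected with full-length PPAR and RXR expression plasmids, a PLIN1- or CPT1A-driven luciferase reporter and pRL-CMV Renilla control. Compound in DMSO (final 0.1%) was added 5 h later. After 18 h, cells were lysed for Dual-Luciferase readout. Three biological replicates were run in quadruplicate.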

Question: With `CCCCC/C=C/C(=O)CCCCCCCC(=O)O` as the compound, how does the Activity [1] read?
Answer: The Activity was “Active”.

Question: What about the EC50 [2] of the same compound?
Answer: Its EC50 is 8.5 µM.

Question: What about the Activity [3] of the same compound?
Answer: Its Activity is “Active”.

Question: What about the Activity (SGBS [4]) of the same compound?
Answer: The Activity was “Active”.

Question: What about the Activity (SGBS [5]) of the same compound?
Answer: Its Activity is “Active”.

Question: And the Activity [6]?
Answer: The Activity was “Active”.

Question: And the Activity [7]?
Answer: Its Activity is “Active”.

Question: And the Activity [8]?
Answer: Its Activity is “Active”.

Question: And the viability [9]?
Answer: Its viability is greater than 90%.

Question: What does the source list for `CCCCCCCC(=O)/C=C/CCCCCC(=O)O`?
Answer: EC50 [2]: 10 µM; Activity [10]: Active; Activity [3]: Active; Activity (SGBS [4]): Active; Activity (SGBS [5]): Active; Activity [6]: Active; Activity [8]: Active; Activity (COS-1): Active; viability [9]: > 90%
